Eight compounds from ChEMBL document CHEMBL1128695, “Synthesis and antiviral activity of 8-aza analogs of chiral [2-(phosphonomethoxy) propyl]guanines” (J Med Chem, 1995) can be followed below.

In assay [1] the test system is MT4. Description: Protection of MT-4 cells against the cytopathic effect of HIV-1 (4 days). The format is functional, cell-based. The conditions noted are these: Homo sapiens, MT4, 96 h. The method, boiled down:
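MT-4 cells (1×10^4/well, RPMI/10% FCS) with compound dilutions, infected with HIV-1 IIIB at 100 CCID50 (MOI 0.01). Stock from persistently infected H9/IIIB supernatant, titrated in C8166 by syncytia scoring.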

Assay [2] can be described thus: Selectivity Index measured as the ratio of CC50 to that of EC50(HIV-1) values. Type of assay: functional. The method, boiled down: (§1)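 HIV-1 IIIB (100 CCID50, MOI 0.01) was added to 1×10^4 MT-4 cells per well in RPMI/10% FCS with serial compound dilutions, made from a 100 mg/mL DMSO stock. After 4 days at 37 °C, viable cells were counted by MTT. […] SI = CC50/EC50.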

The test system of assay [3] is MT4. Description: Protection of MT-4 cells against the cytopathic effect of HIV-2 (8 days). The settings on record: Homo sapiens, MT4, 192 h. The format is functional, cell-based. The method, boiled down:
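MT-4 cells (1×10^4/well, RPMI/10% FCS) with compound dilutions, infected with HIV-2 ROD at 100 CCID50 (MOI 0.01). Stock from persistently infected CEM supernatant.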
On the technique in general: Cytopathic effects are the visible damage that an infection or toxin causes in cultured cells.

In assay [4] the test system is MT4. The assay can be described thus: Cytotoxic concentration required to reduce viability of mock-infected MT-4 cells (4 days). The format is functional. The conditions noted are these: Homo sapiens, MT4, 96 h. The method, boiled down:
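Mock-infected MT-4 cells, 1×10^4/well, incubated with serial compound dilutions (DMSO stock 100 mg/mL diluted in RPMI/10% FCS) for 4 days at 37 °C, run alongside the antiviral test.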

The nature of assay [5]: Selectivity Index measured as the ratio of CC50 to that of EC50(HIV-2) values. Type of assay: functional. The method, boiled down:
(§2)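 HIV-2 ROD (100 CCID50, MOI 0.01) infected 1×10^4 MT-4 cells per well in RPMI/10% FCS containing compound dilutions, made from a 100 mg/mL DMSO stock. After 8 days at 37 °C, MTT read viability. […] The CC50 comes from parallel mock-infected MT-4 cultures by MTT over 4 days. The index is the CC50/EC50 ratio.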

Assay [6] is described as follows: Selectivity Index measured as the ratio of CC50 to that of EC50 (HIV-2) values. Type of assay: functional. The method, boiled down: as §2
Assay [7] in a line: Selectivity Index measured as the ratio of CC50 to that of EC50 (HIV-1) values. Type of assay: functional. The method, boiled down: as §1

Each structure is given as a SMILES string.

With `C[C@@H](Cn1nc2nc(N)nc(O)c2n1)OCP(=O)(O)O`, the figures for the 50% effective concentration (EC50) in the assay with MT4 [1] and in the assay on MT4 [3] were 53 µM and 73 µM, respectively. For the same compound, the Selectivity index in assay [2] is > 7.5; in assay [5], > 5.5. The CC50 with MT4 [4] was > 400 µM.
As to `C[C@H](Cn1nc2nc(N)nc(O)c2n1)OCP(=O)(O)O`, the concentration giving a half-maximal response (EC50) in the assay with MT4 [1] and in the assay with MT4 [3] was > 400 µM each time. Besides, in the assay with MT4 [4], the CC50 was > 400 µM.
With `C[C@H](Cn1cnc2c(O)nc(N)nc21)OCP(=O)(O)O`, the Selectivity index in assay [6] is 1.6; in assay [7] it was 2.5. For the same compound, the EC50 with MT4 [1] amounted to 19 µM; with MT4 [3] it was 30 µM. Also, in the assay on MT4 [4], the CC50 is > 48 µM.
As to `C[C@H](Cn1nnc2c(O)nc(N)nc21)OCP(=O)(O)O`, the Selectivity index in assay [6] is 2; in assay [7], > 4.3. Besides, the EC50 with MT4 [1] was determined as 93 µM; with MT4 [3], 200 µM. Further, the CC50 in the assay with MT4 [4] was > 400 µM.
`C[C@@H](Cn1cnc2c(O)nc(N)nc21)OCP(=O)(O)O`: the Selectivity index in assay [6] and in assay [7] was > 89 each time. Moreover, the concentration for a half-maximal effect (EC50) in the assay on MT4 [1] and with MT4 [3] was 4.5 µM each time. Moreover, the CC50 in the assay on MT4 [4] was > 400 µM.
Consider `Cc1cn([C@H]2C[C@H](N=[N+]=[N-])[C@@H](CO)O2)c(=O)[nH]c1=O` [ZIDOVUDINE], for which, in the assay on MT4 [4], the CC50 was > 20 µM.
On to `C[C@@H](Cn1nnc2c(O)nc(N)nc21)OCP(=O)(O)O`, for which the figures for the Selectivity index in assay [6] and in assay [7] were > 32 and > 33, respectively. The EC50 is 12 µM in the assay on MT4 [1] and 12.5 µM in the assay on MT4 [3]. Moreover, in the assay on MT4 [4], the CC50 was > 400 µM.
In the case of `Nc1nc2c(ncn2CCOCP(=O)(O)O)c(=O)[nH]1` [GS-438], the Selectivity index worked out at 12 in assay [6] and 12.6 in assay [7]. For the same compound, the EC50 with MT4 [1] was 0.19 µM; in the assay with MT4 [3], 0.2 µM. The compound further had a CC50 in the assay on MT4 [4] of 2.4 µM.

For orientation: EC50 means the concentration needed to bring the measured effect to its halfway point. A higher EC50 goes with a need for much substance. One may read the CC50 as the concentration at which the toxic effect on the cells reaches its halfway point.
